# Laboratory results as given in ChEMBL document CHEMBL1138651, “Synthesis of small molecule CDC25 phosphatases inhibitors” (Bioorg Med Chem Lett, 2004).
# Molecular target: T1, M-phase inducer phosphatase 3 (Homo sapiens, UniProt P30307)
# T1 sequence (P30307 whole entry): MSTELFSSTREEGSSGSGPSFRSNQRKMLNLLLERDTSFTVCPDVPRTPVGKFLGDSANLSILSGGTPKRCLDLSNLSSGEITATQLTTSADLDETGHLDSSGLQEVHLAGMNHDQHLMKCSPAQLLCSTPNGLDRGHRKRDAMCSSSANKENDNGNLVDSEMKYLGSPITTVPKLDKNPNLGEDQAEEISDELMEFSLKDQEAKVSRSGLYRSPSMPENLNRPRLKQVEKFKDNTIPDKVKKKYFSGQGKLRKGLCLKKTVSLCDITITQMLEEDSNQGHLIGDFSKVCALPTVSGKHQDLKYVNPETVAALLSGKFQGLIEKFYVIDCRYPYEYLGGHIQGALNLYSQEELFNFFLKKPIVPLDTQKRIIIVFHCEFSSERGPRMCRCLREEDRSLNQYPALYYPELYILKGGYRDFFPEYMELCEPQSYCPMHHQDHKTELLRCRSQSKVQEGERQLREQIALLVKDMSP
# Test: Inhibitory concentration for human cell division cycle 25 degree C phosphatase; […]
row,Compound,IC50 [µM]
1,CN(CCc1ccc([N+](=O)[O-])cc1)Cc1ccccc1O,> 80
2,COc1cccc(CN(C)CCc2ccc([N+](=O)[O-])cc2)c1,> 80
3,COc1cccc(CN(C)CCc2ccc([N+](=O)[O-])cc2)c1O,> 80
4,COc1ccc(OC)c(CN(C)CCc2ccc([N+](=O)[O-])cc2)c1,> 80
5,COc1cc(N(C)C)ccc1CN(C)CCc1ccc([N+](=O)[O-])cc1,> 80
6,COc1cccc(CN(C)CCc2ccc([N+](=O)[O-])cc2)c1OC,> 80
7,CN(CCc1ccc([N+](=O)[O-])cc1)Cc1cccc(N(C)C)c1,> 80
8,CN(CCc1ccc([N+](=O)[O-])cc1)Cc1cc([N+](=O)[O-])ccc1O,> 80
9,CN(CCc1ccc([N+](=O)[O-])cc1)Cc1ccccc1,> 80
10,CN(CCc1ccc([N+](=O)[O-])cc1)Cc1ccc(N(C)C)cc1,> 80

# Molecular target: T1, M-phase inducer phosphatase 3
# Test: Inhibitory concentration for human cell division cycle 25 degree C phosphatase
# Method in brief: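 Recombinant human CDC25C expressed as an MBP fusion, assayed with 3-O-methylfluorescein phosphate (OMFP) as substrate. Dose-response used to derive IC50, with menadione as positive control. Values are the mean ± SEM of at least two independent experiments. Compounds with IC50 > 80 µM were scored not active.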
row,Compound,IC50 [µM]
1,CC1=CC(=O)c2ccccc2C1=O [MENADIONE],18.8
2,CN(C)c1ccc(O)c(CNCCc2ccc([N+](=O)[O-])cc2)c1,3.9
3,COc1cc(CN(C)CCc2ccc([N+](=O)[O-])cc2)cc(N(C)C)c1O,20.7
4,CN(CCc1ccc([N+](=O)[O-])cc1)Cc1cc(N(C)C)ccc1O,5.6
5,COc1cc(N(C)C)cc(CNCCc2ccc([N+](=O)[O-])cc2)c1O,4
